From PubChem
Sampled rows, rich in hits. Any-hit rate of the full collection: about 3.1%.
KCNQ1 inh = inhibitors of human KCNQ1 channel, primary screen, cell-based, thallium flux, high-throughput. Potassium voltage-gated channel subfamily KQT member 1 (Homo sapiens), P51787. CHO-K1 KCNQ1, FluxOR thallium flux fluorescence; stronger effect = higher value. B-score at 10 µM. actives 1.3% (n = 310,000);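 active = compounds whose thallium flux B-score, printed positive for inhibition, exceeds three library SD while starting fluorescence stays within three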;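 also: channel opened by potassium depolarization with thallium stimulus after 20 min compound exposure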
KCNK3 block = human KCNK3 channel inhibitors, primary screen, CHO cells, FluxOR thallium flux, B-score. Potassium channel subfamily K member 3 (Homo sapiens), O14649. FluxOR fluorescence; stronger effect = lower value. B-score at 10 µM. actives 0.84% (n = 340,000);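 active = B-score under library mean minus 4 SD, starting fluorescence ratio at most library mean plus 5 SD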;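 also: more negative B-score means stronger inhibition of thallium flux through KCNK3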
hERG rescue = hERG rescue from dofetilide block, primary screen, cell-based, CHO-hERG, FluxOR thallium flux, dofetilide IC70; dofetilide IC70 present; AID 1511, 2009; Voltage-gated inwardly rectifying potassium channel KCNH2 (Homo sapiens), Q12809; activation (rescue from dofetilide block), less the hit threshold, % at 10 µM; actives 0.51% (n = 310,000);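 active = activation above the mean of controls blocked by dofetilide plus 5 SD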;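 also: thallium influx through hERG after potassium depolarization seen as dye fluorescence rise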
KCNQ1 pot = potentiators or activators of KCNQ1 channel, primary screen, cell-based, thallium flux, high-throughput; actives 0.35% (n = 310,000); CHO-K1 KCNQ1, thallium flux FluxOR fluorescence; stronger effect = higher value; B-score at 10 µM; AID 2648, 2010;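 active = fluorescence ratio B-score, a plate-corrected score, at least three library SD, with initial intensity B-score within 5 SD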
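assay system = KCNQ1-transfected CHO-K1 cells | medium = assay buffer with matched DMSO | probe or stimulus = depolarizing K+/Tl+ stimulus, K2SO4 and Tl2SO4 each 12.5 mM in 5x stock | dosing = single dose | incubation = dye 90 min, compound 20 min, room temperature | detection = kinetic FluxOR fluorescence, 10 s baseline plus 110 s post-stimulus | evaluation = ratio B score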
KCNK9 inh = KCNK9 potassium channel inhibitors, primary screen, HEK293 cells, thallium flux; Potassium channel subfamily K member 9 (Homo sapiens), Q9NPC2; FluxOR thallium flux fluorescence; stronger effect = lower value; B-score at 10 µM; actives 1.2% (n = 310,000); AID 488922, 2010;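 active = ratio B-score over 3 SD below the library mean, with starting fluorescence within 5 SD of its mean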;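 also: negative B-score means less thallium flux so channel inhibition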
Target sequence (Q9NPC2 whole entry, looked up): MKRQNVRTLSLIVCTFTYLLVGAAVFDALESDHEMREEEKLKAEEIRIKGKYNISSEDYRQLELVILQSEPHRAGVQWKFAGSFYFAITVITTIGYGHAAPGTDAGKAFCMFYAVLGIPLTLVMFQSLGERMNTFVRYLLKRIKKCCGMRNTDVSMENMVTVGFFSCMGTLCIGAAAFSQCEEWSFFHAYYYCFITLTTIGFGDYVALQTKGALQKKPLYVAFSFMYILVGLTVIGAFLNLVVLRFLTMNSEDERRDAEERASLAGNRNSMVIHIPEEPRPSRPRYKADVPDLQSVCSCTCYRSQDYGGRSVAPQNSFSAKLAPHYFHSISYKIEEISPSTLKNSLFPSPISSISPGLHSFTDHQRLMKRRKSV
KCNK9 block conf = KCNK9 potassium channel inhibitors, confirmation, HEK293 cells, thallium flux, duplicate; shares compounds with KCNK9 inh; FluxOR thallium flux fluorescence; inhibition, % at 10 µM; actives 43% (n = 4,900);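 active = thallium signal inhibited by more than 5 SD of the compound-free buffer control wells, on both duplicate plates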;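 also: 0% = assay buffer control wells without compound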
Kir2-1 spec = mouse Kir2.1 channel inhibition, confirmation, selectivity assay for KCNK9 modulator project, cell-based, HEK293, thallium flux. Kir2.1 cells, FluxOR thallium flux fluorescence. shares compounds with KCNK9 inh. actives 4% (n = 4,900). inhibition, % at 10 µM;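 active = thallium signal drop more than 5 SD beyond the mean of the no-compound control wells, seen in both duplicate plates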;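 also: signal is fluorescence rise after thallium addition divided by baseline fluorescence; plate controls were assay buffer only for no effect and full block by chlorpromazine control for full effect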
HEK293 Tl ctr = thallium flux in non-induced HEK293 cells, confirmation, counter-screen for KCNK9 inhibitor project, cell-based, second counter screen, non-induced KCNK9-HEK293. shares compounds with KCNK9 inh. FluxOR thallium flux. inhibition, % at 10 µM. actives 40% (n = 4,900). AID 492997, 2010;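 active = thallium signal drop beyond 5 SD of the untreated control mean, on both duplicate plates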;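 also: plate controls were buffer only IC0 wells for no effect and SID17386958 at its maximal inhibitory level for full effect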
Starred values were filed as active, the others as inactive; i = inactive; . = no result shown.

SMILES	KCNQ1 inh	KCNK3 block	hERG rescue	KCNQ1 pot	KCNK9 inh	KCNK9 block conf	Kir2-1 spec	HEK293 Tl ctr
NC(=O)NC(CC(=O)NCc1ccc2c(c1)OCO2)c1ccccc1Cl (configuration not stated)	i	i	-2	i	i	.	.	.
C(=N/Nc1nc(-c2ccccc2)cc(-c2ccccc2)n1)/c1cccnc1	i	i	-11	i	i	i	i	i
Cc1ccccc1CN(C)CC(=O)Nc1ccccc1-c1ccccc1	i	i	-8	i	-10*	71%*	55%*	42%*
CCc1ccc(NC(=O)COC(=O)/C(=C/c2ccccc2OC)c2ccccc2)cc1	i	i	-7	i	i	i	i	i
OCCNc1ncnc2c1c(-c1ccccc1)c(-c1ccccc1)n2Cc1ccco1	i	i	-20	i	i	.	.	.
Cc1ccc(-c2ccc(C(=O)Nc3cccc(F)c3)o2)c2ccccc12	i	i	-17	i	i	i	i	i
COc1ccc(Br)cc1/C=N/n1c(COc2ccccc2)n[nH]c1=S	i	i	-3	i	i	.	.	.
Cc1ccc2oc(C(=O)N(Cc3ccc(N(C)C)cc3)CC3CCCO3)c(C)c2c1 (configuration not stated)	i	i	-10	i	i	i	i	i
CCCc1cc(=O)[nH]c(SCC(=O)c2ccc3c(c2)NC(=O)CO3)n1	i	i	-13	i	i	.	.	.
O=Nc1onc(-c2ccc([N+](=O)[O-])cc2)c1NO	i	i	-21	i	i	.	.	.
Cc1cc(C)n(-c2nc(Nc3ccccc3)nc(-n3nc(C)cc3C)n2)n1	i	i	-2	i	i	.	.	.
O=C(Nc1ccnn1C1CCN(Cc2ccc(CO)o2)CC1)c1ccc2c(c1)OCO2	i	i	-10	i	i	.	.	.
Clc1ccc(C[n+]2cc(-c3ccccc3)n3c2CCCCC3)c(Cl)c1	i	i	-21	i	i	.	.	.
O=C(CCC(=O)N1CCOc2ccc(Cl)cc21)NCCN1CCOCC1	i	i	-7	i	i	.	.	.
Cc1cccc(N(C(=O)c2ccco2)C(C(=O)NC2CCCC2)c2ccco2)c1C (configuration not stated)	i	i	-13	i	i	.	.	.
Cc1ccc(Cl)c(N/C=C/C(=O)c2ccccc2)c1	i	i	-1	i	-15*	70%*	i	38%*
C=C(c1ccc(O)cc1)c1ccc(O)cc1	i	i	-18	i	-11*	46%*	i	i
CN1C2Cc3c(n(C)c4ccccc34)C1CC=C2CO (configuration not stated)	.	i	.	.	.	.	.	.
COc1ccc(-c2noc(CN3CCN(c4ccccc4F)CC3)n2)cc1OC	i	i	-8	i	i	i	i	i
COc1ccc(OC)c(C(=O)CN2CCN(S(=O)(=O)c3ccc(Br)cc3)CC2)c1	i	i	-9	i	i	i	i	i
Cc1ccc(NC(=O)C(=O)NCCc2c[nH]c3ccccc23)c(C)c1	i	i	-13	i	i	.	.	.
COc1cccc(C(=O)NC(=S)Nc2ccc3c4c(cccc24)CC3)c1	i	i	-6	i	i	i	i	i
COc1ccc(C)cc1NC(=O)C(OC(=O)c1ccc(Cl)c(S(=O)(=O)N(C)c2ccccc2)c1)c1ccccc1 (configuration not stated)	i	-9.8*	-6	i	-9.6*	42%*	i	i
CCOc1nc2cnccc2n(CC(=O)Nc2ccccc2C(=O)OC)c1=O	i	i	-10	i	i	.	.	.
O=C1OC[C@H]2CCCN2C(=O)[C@@H](CC(=O)N(CCO)Cc2ccccc2)C/C=C\C[C@@H]1Cc1ccc(F)cc1	.	i	.	.	.	.	.	.
SMILES	KCNQ1 inh	KCNK3 block	hERG rescue	KCNQ1 pot	KCNK9 inh	KCNK9 block conf	Kir2-1 spec	HEK293 Tl ctr
COCc1c(C(=O)N/N=C/c2ccncc2)nnn1-c1nonc1N	i	i	-5	i	i	.	.	.
COc1ccc([N+](=O)[O-])cc1NC(=O)C(C)Sc1nc(-c2ccccc2)cs1 (configuration not stated)	i	i	-13	i	-8.1*	i	i	31%*
COc1ccc(CC(=O)c2ccc(O)cc2O)cc1	i	i	-2	i	i	.	.	.
S=C(Nc1ccc(Cl)cc1)NC1CC2CCCC(C1)N2C1CC1 (configuration not stated)	i	i	-9	i	i	.	.	.
COc1cc(CC2C(=O)OCC2C(=O)c2ccc3c(c2)OCO3)cc(OC)c1OC (configuration not stated)	.	i	.	.	.	.	.	.
CO/N=C(\c1nonc1N)N1CCN(c2ccc(Cl)cc2[N+](=O)[O-])CC1	i	i	-14	i	-8.3*	32%*	i	39%*
CC(C)c1ccc(OCc2ccc(C(=O)N3CCN(c4ccccn4)CC3)cc2)cc1	6*	i	-8	i	i	i	i	i
Cc1cc(NC(=O)Cn2nc(-c3cccs3)ccc2=O)cc(C)c1Br	i	i	-2	i	-8.3*	36%*	i	26%*
Clc1ccc(-c2nnc(CCc3ccccc3)o2)c(Cl)c1	i	i	-3	i	i	i	i	i
Cc1ccc(SCCNC(=S)Nc2cc(C)ccc2C)cc1	i	i	-11	i	i	.	.	.
COC(=O)c1cc(S(=O)(=O)N2CCCC(C)C2)cn1C (configuration not stated)	i	i	-3	i	i	.	.	.
Cc1ccc(CN2CCN(/N=C/C(Br)=C\c3ccccc3)CC2)cc1	i	i	2	16*	i	i	i	i
CC(C)CCn1c(SCC(=O)Nc2ccccc2C(F)(F)F)nc2nccnc2c1=O	i	i	-8	i	i	.	.	.
